Experimental data taken from publication PMC7902087 (Bioorganic & medicinal chemistry, 2020).
Where two headings read alike, the source gives them in different places.

Assays:
[1] = tested on: MCF-7 cells; assay: Detection of apoptosis; assay type: cell-based, human; settings: MCF-7, 24 h
[2] = tested on: HePG2, MCF-7, Hela and PC3 cell lines; assay: In vitro antitumor MTT assay, range over the four cell lines; assay type: cell-based; settings: Homo sapiens, read-out: IC50 range towards the four cell lines
[3] = tested on: MCF-7 cells; assay: Cell cycle arrest analysis; assay type: cell-based, human
[4] = tested on: Human lung fibroblast (WI38) cell line; assay: In vitro cytotoxicity against human normal cells; assay type: cell-based; settings: WI-38, read-out: IC50 against WI38 normal cells
[5] = tested on: Human prostate cancer (PC3); assay: In vitro antitumor MTT assay, PC3; assay type: cell-based; settings: read-out: In vitro cytotoxicity IC50 PC3
[6] = tested on: Hepatocellular carcinoma (HePG2); assay: In vitro antitumor MTT assay, HePG2; assay type: cell-based, human
[7] = tested on: Epitheliod Carcinoma Cervix cancer (Hela); assay: In vitro antitumor MTT assay, Hela; settings: read-out: In vitro cytotoxicity IC50 Hela
[8] = tested on: Mammary gland Breast cancer (MCF-7); assay: In vitro antitumor MTT assay, MCF-7
[9] = tested on: Pseudomonas aeruginosa PAO1; assay: Minimal inhibitory concentration, P. aeruginosa; assay type: cell-based; settings: broth dilution, 37 °C 18 h
How it was run: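 Broth microdilution with serial 1:1 dilutions of test compound in Mueller Hinton broth. Wells are inoculated with bacterial suspension at 5 × 10^6 CFU/ml, and ampicillin/clavulanic acid serves as the positive control. Plates incubate at 37 °C for 18 h. MIC is the lowest concentration with no visible growth.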

[10] = tested on: Staphylococcus aureus ATCC 29213; assay: Minimal inhibitory concentration, S. aureus; assay type: cell-based; settings: broth dilution, 37 °C 18 h
[11] = tested on: Candida albicans CS351; assay: Minimal inhibitory concentration, C. albicans; assay type: cell-based; settings: broth dilution, 37 °C 18 h
[12] = tested on: Bacillus cereus UW85; assay: Minimal inhibitory concentration, B. cereus; assay type: cell-based; settings: broth dilution, 37 °C 18 h
[13] = Homo sapiens, HepG2, read-out: In vitro cytotoxicity IC50 HePG2
[14] = Homo sapiens, MCF7, read-out: In vitro cytotoxicity IC50 MCF-7
[15] = read-out: In vitro cytotoxicity IC50 HePG2, MTT, Mean ± SD, n = 3
[16] = read-out: In vitro cytotoxicity IC50 MCF-7, MTT, Mean ± SD, n = 3

C/C(=N\Nc1nc(-c2ccccc2)cs1)c1cc2ccccc2o1 [Compound 8, (E)-2-(2-(1-(benzofuran-2-yl)ethylidene)hydrazinyl)-4-(4-phenyl)thiazole]
late apoptotic induction compared to control cells [1]: 98 fold | IC50 [2]: 8.49 to 16.7 µM | Cell cycle comment [3]: pre-G1 apoptosis and cell growth arrest at G2/M

CCOC(=O)Cc1csc(N/N=C(\C)c2cc3ccccc3o2)n1 [Compound 9, Ethyl (E)-2-(2-(2-(1-(benzofuran-2-yl)ethylidene)hydrazineyl)thiazol-4-yl)acetate]
late apoptotic induction compared to control cells [1]: 54 fold | late apoptotic induction ([1]; control 0.15%): 8.1% | IC50 [2]: 6.55 to 13.1 µM | Cell cycle comment [3]: pre-G1 apoptosis and cell growth arrest at G2/M

C/C(=N\Nc1nc(C)cs1)c1cc2ccccc2o1 [Compound 11, (E)-2-(2-(1-(benzofuran-2-yl)ethylidene)hydrazineyl)-4-methylthiazole]
IC50 [2]: 4 to 8.99 µM

COc1ccc(/N=N/C(C=O)=C(/O)c2cc3ccccc3o2)cc1 [Compound 13, (E)-3-(benzofuran-2-yl)-3-hydroxy-2-((E)-(4-methoxyphenyl)diazenyl)acrylaldehyde]
IC50 [4]: 83.5 µM

C/C(=N\N=C\c1ccc([N+](=O)[O-])cc1)c1cc2ccccc2o1 [Compound 22, (E)-1-(1-(benzofuran-2-yl)ethylidene)-2-((E)-4-nitrobenzylidene) hydrazine]
IC50 ([5]; Homo sapiens): > 100 µM | IC50 [6, 13]: 77.4 ± 3.9 µM | IC50 ([7]; Homo sapiens, HeLa): > 100 µM | IC50 [8, 14]: 88.5 ± 4.6 µM

C/C(=N\N=C\c1cccc(Cl)c1)c1cc2ccccc2o1 [Compound 23, (E)-1-(1-(benzofuran-2-yl)ethylidene)-2-((E)-3-chlorobenzylidene)hydrazine]
IC50 ([5]; Homo sapiens): 91.8 ± 4.9 µM | IC50 [6, 13]: 86.5 ± 4.3 µM | IC50 ([7]; Homo sapiens, HeLa): > 100 µM | IC50 [8, 14]: > 100 µM

COc1cccc2c1C(=O)c1c(O)c3c(c(O)c1C2=O)C[C@@](O)(C(=O)CO)C[C@@H]3O[C@H]1C[C@H](N)[C@H](O)[C@H](C)O1 [DOX, doxorubicin, reference compound]
IC50 [2]: 4.17 to 8.87 µM

(E)-2-(2-(1-(benzofuran-2-yl)ethylidene)hydrazineyl)-4-(benzofuran-5-yl)thiazole [Compound 10]
IC50 ([5]; MTT, Mean ± SD, n = 3): 34.2 ± 2.6 µM | IC50 [6, 15]: 21.2 ± 1.8 µM | IC50 ([7]; MTT, Mean ± SD, n = 3): 24.1 ± 2.1 µM | IC50 [8, 16]: 25.6 ± 2.2 µM

(E)-3-(benzofuran-2-yl)-3-hydroxy-2-((E)-(2-methylphenyl) diazenyl)acrylaldehyde [Compound 17]
IC50 ([5]; MTT, Mean ± SD, n = 3): 77.6 ± 4.3 µM | Minimal inhibitory concentration P. aeruginosa [9]: 512 µg/mL | Minimal inhibitory concentration S. aureus [10]: 8 µg/mL | IC50 [6, 15]: 72.4 ± 3.5 µM | IC50 ([7]; MTT, Mean ± SD, n = 3): 75 ± 4.2 µM | Minimal inhibitory concentration C. albicans [11]: 512 µg/mL | IC50 [8, 16]: 83.6 ± 4.3 µM | Minimal inhibitory concentration B. cereus [12]: 256 µg/mL

(E)-3-(benzofuran-2-yl)-3-hydroxy-2-((E)-(3-methylphenyl) diazenyl)acrylaldehyde [Compound 16]
IC50 ([5]; MTT, Mean ± SD, n = 3): 63.3 ± 3.9 µM | Minimal inhibitory concentration S. aureus [10]: 64 µg/mL | IC50 [6, 15]: 52.3 ± 3.1 µM | IC50 ([7]; MTT, Mean ± SD, n = 3): 69.4 ± 4 µM | IC50 [8, 16]: 66.2 ± 3.9 µM | Minimal inhibitory concentration B. cereus [12]: 128 µg/mL
